# “Also recorded” adds a separate entry of the source. Like-named read-outs stand apart in the source and are kept apart here.
# Experiments:
# [1] = test system: synthetic α-Syn aggregates and Aβ fibrils; details: cited from earlier work
# [2] = target: α-Syn PFFs (Homo sapiens, UniProt P37840); assay: Fibril binding assay; details: fluorescence, 0.08 μM fibrils, 5 μM compound
# Procedure, shortened: (§1)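 In the fluorescence screen, test compound (5 μM) in 50 mM Tris-HCl, 50 mM NaCl, pH 7.4 was added to fibrils or monomers (0.08 μM) in triplicate wells. Fluorescence was read at each compound's own excitation/emission wavelengths. α-Syn fibrils were commercial, dissolved to 1 mg/ml in PBS. Tau PFFs were assembled from 3 mg/mL protein with 12.5 μM heparin for 7 days at 37 °C with shaking; mixed 3R-4R fibrils used 0N3R and 2N4R at 1.5 mg/ml each.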
# [3] = target: Aβ PFFs (Homo sapiens, UniProt P05067); assay: Fibril binding assay; details: fluorescence; 0.08 μM fibrils, 5 μM compound
# [4] = target: Tau PFFs (Homo sapiens, UniProt P10636); assay: Fibril binding assay; details: fluorescence; 0.08 μM fibrils, 5 μM compound; regardless of 3R or 4R Tau
# Procedure, shortened: as §1
# [5] = target: α-Syn deposits in PD/DLB brain homogenates (Homo sapiens, UniProt P37840); assay type: binding
# Procedure, shortened: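 Brain lysates from 4 control and 4 patient cases were normalized for aggregate levels by pS129 western blot. Homogenates (0.2 mg/ml) were incubated with [18F]-labelled test compound (5–900 nM) for 1 h at 37 °C in 50 mM Tris-HCl, 50 mM NaCl, 0.5% sodium ascorbate, pH 7.4. Samples were then filtered, washed twice and counted by scintillation.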
# [6] = target: aggregated α-Syn in PD/DLB patients (Homo sapiens, UniProt P37840); assay: Saturation binding assay with insoluble α-Syn fraction from PD/DLB brain
# Procedure, shortened: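 Insoluble α-Syn was extracted from frozen PD and DLB brain in 50 mM Tris-HCl pH 7.4, 800 mM NaCl, 10 mM NaF, 5 mM EDTA at 100,000 × g. Pellets were re-extracted with buffer containing 1% Triton X-100, then 1% Triton X-100 plus 30% sucrose. A final 1% sarkosyl step ran overnight, followed by a 100,000 × g spin.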
# [7] = target: aggregated α-Syn in PD brains (Homo sapiens, UniProt P37840); assay: In vitro competition assay against [3H]BF-227 in postmortem PD brain tissue; assay type: binding; details: read-out: Ki against [3H]BF227; postmortem PD brain tissue homogenate
# Procedure, shortened: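 Postmortem PD brain homogenate (α-Syn aggregates, no other amyloid) was used at a final 100 μg tissue/mL in PBS/0.1% BSA, pH 7.0. Unlabeled test compound (0.1–1000 nM; 0.25% DMSO final) was combined with [3H]BF-227 solution (~2 nM). 100% inhibition was defined by displacement with 1 μM unlabeled compound. Each concentration was run in triplicate, giving Ki.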
# [8] = In vivo pharmacokinetics study in mice, i.v.; details: i.v. 5 mg/kg
# Procedure, shortened: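 Male ICR mice received 5 mg/kg i.v. Test compound was measured in plasma and brain homogenates at successive time points, with 3 mice per time point. Brain/plasma ratios, plasma half-life and clearance were derived; data are mean ± SD.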
# [9] = Toxicology test in mice; assay type: in vivo; details: C57BL/6 mice
# [10] = test system: α-Syn aggregates in primary neurons; assay: Fluorescence staining of primary neurons containing α-Syn aggregates; assay type: cell-based, rat; details: AAV-α-Syn + α-Syn PFFs, fluorescence microscopy
# Procedure, shortened: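 Primary embryonic rat neurons were cultured at 37 °C in 5% CO2 and infected with AAV-α-Syn at DIV7. At DIV12 they received sonicated α-Syn PFFs at 100 ng/ml final, with monomer as control. Test compound was then added and binding to the intracellular aggregates was assessed by fluorescence microscopy.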
# [11] = target: α-Syn deposits in mouse brain sections (Homo sapiens, UniProt P37840, A53T); assay: Staining of mouse brain sections containing α-Syn deposits; details: SN of AAV-α-Syn A53T-injected mice
# [12] = test system: α-Syn deposits in mouse brain sections; assay: as above; details: SNCA transgenic mice treated with rotenone
# [13] = test system: Aβ plaques or NFTs; assay: Counter-staining of mouse brain sections; details: Tau P301S, 5xFAD, 3xTg mice
# Procedure, shortened: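 Cortical slices from 14-month-old 3xTg, 6-month-old Tau P301S and 12-month-old 5xFAD mice were fixed and incubated with primary antibodies for 12 h at 4 °C. Alexa Fluor-conjugated secondary antibodies were applied for 3 h at room temperature, with DAPI (1 μg/ml) nuclear counterstain. Slices were imaged by confocal microscopy.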
# [14] = target: α-Syn pathology in DLB and MSA patient brain (Homo sapiens, UniProt P37840); assay: Staining of DLB and MSA patient brain sections; details: DLB and MSA patients
# [15] = test system: Aβ plaques or NFTs in AD; assay: Counter-staining of AD patient brain sections; design: species or system human; details: AD patients
# [16] = target: α-Syn aggregates (Homo sapiens, UniProt P37840, A53T); assay: Ex vivo staining after i.v. F0502B in AAV-α-Syn A53T mice; design: species or system mouse; details: 2 mg/kg i.v., 2 h
# Procedure, shortened: (§2)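 Eight-month-old mice received test compound at 2 mg/kg via the tail vein, and brain sections were prepared 2 h later. Sections were stained with anti-Aβ, anti-p-Tau (AT8), anti-p-α-Syn S129 and ThS, and co-localization was assessed. Cortex was examined for 5xFAD, 3xTg and Tau P301S mice. SN was examined for mice given unilateral stereotaxic AAV9-α-Syn A53T into SN at 3 months.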
# [17] = test system: Aβ or Tau aggregates; assay: Ex vivo staining after i.v. F0502B in 5xFAD, 3xTg, Tau P301S mice; design: species or system mouse; details: 2 mg/kg i.v., 2 h
# Procedure, shortened: as §2
# [18] = target: α-Syn fibrils (Homo sapiens, UniProt P37840); assay: [18F]-F0502B saturation binding assay with α-Syn PFFs; details: read-out: KD, α-Syn fibrils, 1 μM PFFs
# Procedure, shortened: (§3)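 PFFs (1 μM) were incubated with [18F]-labelled test compound (5–900 nM) for 1 h at 37 °C in 30 mM Tris-HCl pH 7.4, 0.1% BSA, 0.5% sodium ascorbate. Nonspecific binding was defined with 2 μM unlabeled compound. Samples were filtered, washed twice and counted by scintillation, in duplicate. Kd and Bmax were obtained by nonlinear fit to Y = Bmax*X/(X+Kd).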
# [19] = target: Aβ1–42 fibrils (Homo sapiens, UniProt P05067); assay: [18F]-F0502B saturation binding assay with Aβ PFFs; details: read-out: KD, Aβ fibrils, 1 μM PFFs
# Procedure, shortened: as §3
# [20] = target: Tau fibrils (Homo sapiens, UniProt P10636); assay: [18F]-F0502B saturation binding assay with Tau PFFs; details: read-out: KD, Tau fibrils, 1 μM PFFs
# Procedure, shortened: as §3
# [21] = target: Aβ fibrils in AD patients (Homo sapiens, UniProt P05067); assay: Saturation binding assay with insoluble Aβ fraction from AD brain
# Procedure, shortened: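 Insoluble Aβ was extracted from AD gray matter by homogenization in 0.32 M sucrose, mesh sieving, and centrifugation in 1 M sucrose. This was followed by collagenase/dispase (2 mg/ml) digestion for 16 h at 37 °C and a discontinuous 1.05–1.8 M sucrose gradient.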
# [22] = target: Tau fibrils in AD patients (Homo sapiens, UniProt P10636); assay: Saturation binding assay with insoluble Tau fraction from AD brain
# Procedure, shortened: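 Insoluble Tau was extracted from AD brain in 10 mM Tris-HCl pH 7.4, 0.8 M NaCl, 1 mM EGTA, 10% sucrose. Sequential centrifugations up to 100,000 × g were performed at 4 °C. The pellet was resuspended in 20 mM Tris-HCl pH 7.4, 100 mM NaCl and run over a Superose 6 column.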
# [23] = target: LBs in human brain sections (Homo sapiens, UniProt P37840); assay: Autoradiography with human brain slices; assay type: binding; details: PD versus AD patients; 4 nM tracer
# Procedure, shortened: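 Post-mortem human brain slices, stored at −20 °C, were preincubated in PBS + 0.1% BSA (pH 7.4) to reach room temperature. They were then incubated with [18F]-labelled tracer at room temperature for 30 min, rinsed in cold buffer and once in distilled water, and dried. Slices were exposed to imaging plates for 3 h before development.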
# [24] = target: α-Syn aggregates in macaque brain (Homo sapiens, UniProt P37840, A53T); assay: PET imaging in non-human primate PD models; assay type: in vivo, rhesus macaques; details: macaques injected with AAV-α-Syn A53T
# [25] = test system: α-Syn aggregates in macaque brain; assay: PET imaging in non-human primate PD models; assay type: in vivo, rhesus macaques; details: control macaques
# [26] = test system: α-Syn aggregation; details: cited from earlier work
# Sequence of Aβ fibrils in AD patients (P05067 672-711 limits assumed): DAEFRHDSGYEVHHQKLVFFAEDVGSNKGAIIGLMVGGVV
# Sequence of Tau fibrils in AD patients (P10636 623-708 limits assumed): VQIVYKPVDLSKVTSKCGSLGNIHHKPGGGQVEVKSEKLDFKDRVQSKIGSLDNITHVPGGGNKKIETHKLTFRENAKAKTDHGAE
# Sequence of Tau fibrils (P10636 1-441 isoform P10636-8): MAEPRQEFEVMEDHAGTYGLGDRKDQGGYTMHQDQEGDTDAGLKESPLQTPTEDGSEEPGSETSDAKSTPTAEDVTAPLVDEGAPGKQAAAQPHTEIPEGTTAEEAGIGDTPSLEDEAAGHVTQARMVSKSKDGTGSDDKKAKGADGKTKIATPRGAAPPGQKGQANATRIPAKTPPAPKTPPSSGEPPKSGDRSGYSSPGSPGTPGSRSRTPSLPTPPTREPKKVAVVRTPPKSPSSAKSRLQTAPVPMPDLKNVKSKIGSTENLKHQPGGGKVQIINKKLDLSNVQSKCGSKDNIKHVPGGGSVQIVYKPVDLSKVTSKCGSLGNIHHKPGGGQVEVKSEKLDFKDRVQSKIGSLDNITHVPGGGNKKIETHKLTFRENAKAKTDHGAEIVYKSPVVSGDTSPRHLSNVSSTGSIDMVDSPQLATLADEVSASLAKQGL
# Sequence of Tau PFFs (P10636 1-441 isoform P10636-8): as above
# Sequence of Aβ1–42 fibrils (P05067 672-713 limits assumed): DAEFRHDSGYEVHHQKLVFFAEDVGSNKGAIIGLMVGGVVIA
# Sequence of Aβ PFFs (P05067 672-713 limits assumed): as above
molecule,measurement,setting,value
CN(C)c1ncc(/C=C/c2nc3ccc(OCCF)cc3o2)s1 [BF-227],binding to α-Syn aggregates and Aβ fibrils in vitro,[1],binds to both synthetic α-Syn aggregates and Aβ fibrils in vitro
Cc1cc2nc(/C=C/c3ccc(O)c(Br)c3)sc2cc1N(C)CCOCCF [F0502B],binding selectivity toward α-Syn PFFs versus Aβ and Tau PFFs,[2]; counter screening,stronger binding affinity with α-Syn PFFs than with Aβ and Tau PFFs
same,binding activities toward α-Syn PFFs,[2]; ThT positive control,specifically bound α-Syn fibrils
same,binding to Aβ fibrils,[3],poorly bound
same,binding to Tau fibrils,[4],poorly bound
same,Kd,"[5]; read-out: KD for α-Syn deposits in PD brains, PD brains",4.26 to 7.32 nM
same,Kd,"[5]; read-out: Kd, DLB brain homogenates, unfractionated human DLB brain homogenates",9.79 nM
same,Kd,"[5]; read-out: Kd, PD brain homogenates, unfractionated human PD brain homogenates",4.26 nM
same,Kd,"[6]; read-out: KD, aggregated α-Syn in DLB patients, DLB",6.23 nM
same,Kd,"[6]; read-out: KD, aggregated α-Syn in PD patients, PD",3.68 nM
same,Ki,[7],3.4 nM
same,Cl rate,[8],approximately 33.6 L/h/kg
same,plasma half-life t1/2,[8],6.9 min
same,brain versus plasma (B/P) ratio,[8]; 1 min,0.106
same,brain versus plasma (B/P) ratio,[8]; 1 h,13.37
same,effect on complete cell count or liver/renal functions,[9],did not alter complete cell count or liver/renal functions
same,signals in neurons with α-Syn aggregates,[10],specific association of F0502B with α-Syn aggregates
same,staining of α-Syn deposits in mouse brain sections,[11],specific association of F0502B with α-Syn aggregates
same,staining of α-Syn inclusions,[12],stained the α-Syn inclusions that were positive for p-S129 and 5G4
same,staining of Aβ plaques or NFTs in mouse brain sections,[13],but not Aβ plaques or NFTs; also recorded: weakly associated with Aβ aggregates
same,staining of α-Syn pathology in patient brain slides,[14],specific association of F0502B with α-Syn aggregates
same,staining of Aβ plaques or NFTs in AD brains,[15],but not Aβ plaques or NFTs
same,ex vivo staining of α-Syn aggregates after i.v. injection,[16],selectively stains α-Syn aggregates
same,ex vivo staining of Aβ or Tau aggregates after i.v. injection,[17],not Aβ or Tau aggregates
Cc1cc2nc(/C=C/c3ccc(O)c(Br)c3)sc2cc1N(C)CCOCCF [[^18F]-F0502B],Kd,[18],11 nM
same,Kd,[19],109 nM
same,Kd,[20],120 nM
same,Kd,"[21]; read-out: KD, Aβ fibrils in AD patients",108 nM
same,Kd,"[22]; read-out: KD, Tau fibrils in AD patients",151 nM
Cc1cc2nc(/C=C/c3ccc(O)c(Br)c3)sc2cc1N(C)CCOCC[18F] [[^18F]-F0502B],specific binding in PD/AD/healthy control tissues,"[5]; total and nonspecific binding curves, frontal cortex",only specific binding with PD tissues but not AD or control tissues
same,"Bmax, aggregated α-Syn in DLB patients",[6]; DLB,12.30 fmol/nmol
same,"Bmax, aggregated α-Syn in PD patients",[6]; PD,14.95 fmol/nmol
same,"Bmax, Aβ fibrils in AD patients",[21],2.34 fmol/nmol
same,"Bmax, Tau fibrils in AD patients",[22],1.14 fmol/nmol
same,autoradiographic binding to human brain sections,[23],selectively associated with LBs in brain sections from PD but not AD patients
same,PET signal in brain,[24],demonstrable signals in the striatal regions
same,PET signal in brain,[25],devoid of radiotracer retention
Oc1ccc(-c2cc(-c3cccc(Br)c3)n[nH]2)cc1O [anle138c],inhibition of α-Syn aggregation,[26],complete the inhibition of α-Syn aggregation; also recorded: strong inhibition of α-Syn aggregation
"thioflavin-S [ThS, reference compound]",staining of α-Syn deposits in mouse brain sections,[11],stained all of these aggregates
same,staining of Aβ plaques or NFTs in mouse brain sections,[13],stained all of these aggregates

# Source: article PMC10527432 (Cell, 2023)
